The record followed here is ChEMBL document CHEMBL4350969, “Falcipain Inhibitors Based on the Natural Product Gallinamide A Are Potent in Vitro and in Vivo Antimalarials” (J Med Chem, 2019).

One may read the IC50 as the concentration that inhibits the measured activity by half. Lower therefore signals greater potency. By half-life is commonly meant how long it takes for the measured level to halve. A high value points to slow loss.

For data set [1], the system named is Plasmodium falciparum. Kind of data set: Antimalarial activity against synchronized ring stage CQ-sensitive Plasmodium falciparum 3D7 infected in human erythrocytes incubated for 24 hrs followed by compound washout and subsequent compound addition and measured after 48 hrs by YOYO-1 probe-based flow cytometry. In kind it is functional, organism-based. A general note: A flow cytometer gives signals particle by particle.

A short description of data set [2]: Drug metabolism in human liver microsomes assessed as N,N-bis-demethylation at 10 uM measured after 60 mins in presence of NADPH-generating system by UPLC-MS analysis. Type of data set: ADME, Microsome. The settings on record: 1 h. For orientation: Liver microsomes are vesicles of endoplasmic reticulum, rich in cytochrome P450 enzymes.
In data set [3] the test system is Plasmodium falciparum. Description: Antimalarial activity against synchronized ring stage CQ-resistant Plasmodium falciparum W2 infected in human erythrocytes incubated for 24 hrs followed by compound washout and subsequent compound addition and measured after 48 hrs by YOYO-1 probe-based flow cytometry. In kind it is functional, organism-based.
A short description of data set [4]: Half life in Swiss mouse plasma at 1 ug/ml by UPLC-MS analysis. In kind it is ADME, cell-free. In a few lines:
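Fresh whole blood from non-fasted male Swiss outbred mice; plasma separated by centrifugation. Compound spiked to 1 μg/mL final (0.2% DMSO, 0.4% acetonitrile), kept at 37 °C; aliquots taken over 4 h (n=3 per time point), snap-frozen, protein precipitated with acetonitrile, UPLC-MS (ESI+) against matrix calibration standards. Exponential decay fit gives k; half-life = ln(2)/k.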

For data set [5], the target named is T1, Cysteine protease falcipain-3 (Plasmodium falciparum, UniProt Q9NAW4).
T1 sequence (Q9NAW4 whole entry): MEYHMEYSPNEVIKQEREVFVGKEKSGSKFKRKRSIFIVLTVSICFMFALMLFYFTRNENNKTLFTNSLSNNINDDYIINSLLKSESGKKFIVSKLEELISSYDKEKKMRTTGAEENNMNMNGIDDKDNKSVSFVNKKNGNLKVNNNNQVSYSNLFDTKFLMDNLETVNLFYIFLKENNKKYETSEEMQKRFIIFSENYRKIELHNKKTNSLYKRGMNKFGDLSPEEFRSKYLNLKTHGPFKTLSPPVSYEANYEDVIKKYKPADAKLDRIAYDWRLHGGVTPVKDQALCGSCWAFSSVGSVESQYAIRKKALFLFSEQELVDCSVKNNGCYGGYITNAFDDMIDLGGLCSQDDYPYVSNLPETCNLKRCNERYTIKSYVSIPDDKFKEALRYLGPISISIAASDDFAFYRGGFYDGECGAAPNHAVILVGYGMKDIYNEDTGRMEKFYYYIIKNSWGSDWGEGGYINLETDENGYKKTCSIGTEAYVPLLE
Kind of data set: Inhibition of Plasmodium falciparum N-terminal His-tagged falcipain-3 (33 residues) expressed in Escherichia coli M15 pREP4 using Z-Leu-Arg-AMC as substrate measured after 30 mins by spectrofluorometric method. In a few lines:
(§1)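 Recombinant heterologously expressed FP2 or FP3; inhibition measured by continuous kinetic cleavage of fluorogenic substrate Z-Leu-Arg-AMC.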

For another data set, the system named is HEK293. Kind of data set: Cytotoxicity against HEK293 cells assessed as reduction in cell viability at 25 uM measured after 18 hrs by alamar blue assay. Particulars: human, hek293, 18 h. In kind it is cell-based. Background: Resazurin is reduced to fluorescent resorufin, in cell work by metabolically active cells.
The nature of data set [6]: Half life in Swiss mouse blood at 1 ug/ml by UPLC-MS analysis. Type of data set: ADME, tissue-based. The settings on record: whole blood.
The target of another data set is T2, Falcipain 2 (Plasmodium falciparum, UniProt Q9N6S8).
T2 sequence (Q9N6S8 whole entry): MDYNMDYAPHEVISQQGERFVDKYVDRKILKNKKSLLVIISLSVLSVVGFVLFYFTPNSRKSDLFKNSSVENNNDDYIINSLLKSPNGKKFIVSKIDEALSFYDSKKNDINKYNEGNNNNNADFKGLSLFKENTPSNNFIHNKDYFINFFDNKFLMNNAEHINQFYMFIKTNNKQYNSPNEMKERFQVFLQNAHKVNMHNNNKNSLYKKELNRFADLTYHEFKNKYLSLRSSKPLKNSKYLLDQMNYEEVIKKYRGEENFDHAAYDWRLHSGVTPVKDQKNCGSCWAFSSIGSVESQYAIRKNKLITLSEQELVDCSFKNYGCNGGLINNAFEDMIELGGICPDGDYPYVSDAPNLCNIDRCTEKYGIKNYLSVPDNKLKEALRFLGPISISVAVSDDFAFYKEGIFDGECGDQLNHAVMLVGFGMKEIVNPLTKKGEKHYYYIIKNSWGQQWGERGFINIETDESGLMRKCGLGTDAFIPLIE
Kind of data set: Inhibition of Plasmodium falciparum N-terminal His6-tagged falcipain-2 (35 residues) expressed in Escherichia coli M15 pREP4 using Z-Lue-Arg-AMC as substrate measured after 30 mins by spectrofluorometric method. In a few lines: as §1

Data set [7] in a line: Drug metabolism in mouse liver microsomes assessed as N,N-bis-demethylation at 10 uM measured after 60 mins in presence of NADPH-generating system by UPLC-MS analysis. Type of data set: ADME, Microsome. Particulars: 1 h.
For data set [8], the system named is Plasmodium berghei. Kind of data set: Antimalarial activity against Plasmodium berghei ANKA infected in specific pathogen-free C57BL/6 mouse assessed as reduction in disease severity at 100 mg/kg, po administered once daily for 4 days measured up to 35 days post-infection by rapid staining-based microscopic analysis. In kind it is functional, organism-based. In a few lines: (§2)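 Female C57BL/6 mice, 8–9 weeks old, inoculated i.p. with 10^6 P. berghei ANKA-parasitized red cells. Compound dissolved in DMSO, diluted in 154 mM NaCl, given by oral gavage at 100 mg/kg on days 4, 5, 6 and 7 post-infection. Tail-vein thin smears stained with Rapid Stain, % parasitemia by microscopy; mice euthanized at signs of severe disease.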

Data set [9] has as its system Plasmodium berghei. Kind of data set: Antimalarial activity against Plasmodium berghei ANKA infected in specific pathogen-free C57BL/6 mouse assessed as reduction in parasitemia at 50 mg/kg, ip administered once daily for 4 days measured up to 35 days post-infection by rapid staining-based microscopic analysis. Type of data set: functional, organism-based. In a few lines:
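Established-infection model: female C57BL/6 mice inoculated i.p. with 10^6 PbA-parasitized red cells; compound in DMSO diluted in saline given i.p. at 50 mg/kg on days 4, 5, 6 and 7 post-infection, chloroquine 50 mg/kg as comparator, vehicle controls; 7 mice per group. Tail-vein smears, % parasitemia by microscopy, mean ± SEM; survival recorded.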

Data set [10] has as its system Plasmodium berghei. Kind of data set: Antimalarial activity against Plasmodium berghei ANKA infected in specific pathogen-free C57BL/6 mouse assessed as reduction in parasitemia at 100 mg/kg, po administered once daily for 4 days measured up to 35 days post-infection by rapid staining-based microscopic analysis. Type of data set: functional, organism-based. In outline:
as §2

The source made the active and inactive calls. The rule behind the calls is not given here.

`COC1=CC(=O)N(C(=O)/C=C/[C@H](C)NC(=O)[C@H](CC(C)C)NC(=O)[C@H](CCc2ccccc2)NC(=O)[C@H](C(C)C)N(C)C)[C@H]1Cc1c[nH]c2ccccc12.O=C(O)C(F)(F)F`: the IC50 turned out to be 5 nM with Plasmodium falciparum [1], 7 nM in the data set with Plasmodium falciparum [3], 228 nM in data set [5] and 57 nM against Falcipain 2. Further, the Drug metabolism entry in data set [2] and in [7] was “Metabolite_Detected” throughout. The half-life at 1 ug/ml in data set [4] was 9.28 h; in data set [6], 1.83 h. In addition, the Activity result in the data set with HEK293 is “Non-Toxic”.
For `COC1=CC(=O)N(C(=O)/C=C/[C@H](C)NC(=O)[C@H](CC2CCCCC2)NC(=O)[C@H](CC2CCCCC2)NC(=O)[C@H](C(C)C)N(C)C)[C@H]1Cc1c[nH]c2ccccc12`, the IC50 in the data set with Plasmodium falciparum [1] is 229 nM; in the data set on Plasmodium falciparum [3] it was 119 nM; in [5] it was 459 nM; on Falcipain 2, 464 nM.
On the same counts, the results for `COC1=CC(=O)N(C(=O)/C=C/[C@@H](NC(=O)[C@H](CC(C)C)NC(=O)[C@H](CC2CCCCC2)NC(=O)[C@H](C(C)C)N(C)C)C2CCCCC2)[C@H]1Cc1c[nH]c2ccccc12` are 83 nM, 95 nM, 490 nM and 169 nM.
The like results for `COC1=CC(=O)N(C(=O)/C=C/[C@H](C)NC(=O)[C@H](CC2CCCCC2)NC(=O)[C@H](CC(C)C)NC(=O)[C@H](C(C)C)N(C)C)[C@H]1Cc1c[nH]c2ccccc12` were, in that order, 72 nM, 37 nM, 407 nM and 235 nM.
On to `COC1=CC(=O)N(C(=O)/C=C/[C@H](CC2CCCCC2)NC(=O)[C@H](CC(C)C)NC(=O)[C@H](CC(C)C)NC(=O)[C@H](C(C)C)N(C)C)[C@H]1Cc1c[nH]c2ccccc12`, for which the IC50 in the data set on Plasmodium falciparum [1] is 76 nM; with Plasmodium falciparum [3] it was 54 nM; in data set [5], 2570 nM; at Falcipain 2, 270 nM.
On the same counts, the results for `COC1=CC(=O)N(C(=O)/C=C/[C@H](C)NC(=O)[C@H](CCc2ccccc2)NC(=O)[C@H](CC2CCCCC2)NC(=O)[C@H](C(C)C)N(C)C)[C@H]1Cc1c[nH]c2ccccc12` are 1250 nM, 478 nM, 8790 nM and 3520 nM.
The like results for `COC1=CC(=O)N(C(=O)/C=C/[C@H](C)NC(=O)C(C)(C)NC(=O)[C@H](CC(C)C)NC(=O)[C@H](C(C)C)N(C)C)[C@H]1Cc1c[nH]c2ccccc12` were, in that order, over 10000 nM, 3730 nM, over 50000 nM and over 50000 nM.
Turning to `COC1=CC(=O)N(C(=O)/C=C/[C@H](C)NC(=O)[C@H](CC(C)C)NC(=O)[C@H](CC2CCCCC2)NC(=O)[C@H](C(C)C)N(C)C)[C@H]1Cc1c[nH]c2ccccc12`, the IC50 worked out at 14 nM in the data set with Plasmodium falciparum [1], 11 nM in the data set on Plasmodium falciparum [3], 131 nM in data set [5] and 59 nM at Falcipain 2.
With `COC1=CC(=O)N(C(=O)/C=C/[C@@H](NC(=O)[C@H](CC(C)C)NC(=O)[C@H](CC(C)C)NC(=O)[C@H](C(C)C)N(C)C)C2CCCCC2)[C@H]1Cc1c[nH]c2ccccc12.O=C(O)C(F)(F)F`, the half-maximal inhibitory concentration (IC50) was 9 nM with Plasmodium falciparum [1], 10 nM with Plasmodium falciparum [3], 484 nM in data set [5] and 84 nM on Falcipain 2. The Drug metabolism result in [2] and in data set [7] was “Metabolite_Detected” in each case. Moreover, the half-life at 1 ug/ml in data set [4] and in data set [6] was over 10 h each time. Further, in the data set with HEK293, the Activity entry is recorded as “Non-Toxic”.
For `COC1=CC(=O)N(C(=O)/C=C/[C@H](C)NC(=O)[C@H](CC2CCCCC2)NC(=O)[C@H](CC(C)C)NC(=O)C2CCN(C)CC2)[C@H]1Cc1c[nH]c2ccccc12`, the half-inhibitory concentration (IC50) in the data set on Plasmodium falciparum [1] came out at 205 nM; with Plasmodium falciparum [3], 59 nM; in data set [5], 480 nM; on Falcipain 2, 156 nM.
The like results for `COC1=CC(=O)N(C(=O)/C=C/[C@H](C)NC(=O)[C@H](CC2CCCCC2)NC(=O)[C@H](CC2CCCCC2)NC(=O)C2CCN(C)CC2)[C@H]1Cc1c[nH]c2ccccc12` were, in that order, 164 nM, 55 nM, 547 nM and 455 nM.
On to `COC1=CC(=O)N(C(=O)/C=C/[C@H](C)NC(=O)[C@H](CCc2ccccc2)NC(=O)[C@H](CC(C)C)NC(=O)[C@H](C(C)C)N(C)C)[C@H]1Cc1c[nH]c2ccccc12`, for which the IC50 is 2590 nM in the data set on Plasmodium falciparum [1], 691 nM in the data set on Plasmodium falciparum [3], 10200 nM in data set [5] and 3100 nM at Falcipain 2.
On to `C[C@@H]1CC[C@H]2[C@@H](C)C(=O)O[C@@H]3O[C@@]4(C)CC[C@@H]1[C@]32OO4` [ARTEMISININ], for which the IC50 with Plasmodium falciparum [1] stood at 32 nM; in the data set on Plasmodium falciparum [3], 21 nM.
In the case of `COC1=CC(=O)N(C(=O)/C=C/[C@H](C)NC(=O)[C@H](CC(C)C)NC(=O)[C@H](CC(C)C)NC(=O)[C@H](C(C)C)N(C)C)[C@H]1Cc1c[nH]c2ccccc12.O=C(O)C(F)(F)F`, the half-life at 1 ug/ml in data set [4] and in data set [6] was under 0.0333 h in each case. In addition, in the data set on HEK293, the Activity result is “Non-Toxic”.
With `COC1=CC(=O)N(C(=O)/C=C/C(C)(C)NC(=O)[C@H](CC(C)C)NC(=O)[C@H](CC(C)C)NC(=O)[C@H](C(C)C)N(C)C)[C@H]1Cc1c[nH]c2ccccc12`, the IC50 in the data set on Plasmodium falciparum [1] was 6990 nM; in the data set on Plasmodium falciparum [3] it was 1020 nM; in [5], over 50000 nM; on Falcipain 2, over 50000 nM.
Consider `CCN(CC)CCCC(C)Nc1ccnc2cc(Cl)ccc12` (stereo unspecified), for which the outcome in the data set on Plasmodium berghei [8], with Plasmodium berghei [9] and with Plasmodium berghei [10] was Active.
Take `CC(C)C[C@H](NC(=O)[C@@H]1O[C@H]1C(=O)O)C(=O)NCCCCN=C(N)N`: the half-maximal inhibitory concentration (IC50) in data set [5] turned out to be 136 nM; against Falcipain 2, 68 nM.
On to `COC1=CC(=O)N(C(=O)/C=C/[C@H](C)NC(=O)[C@H](CC(C)C)NC(=O)[C@H](Cc2ccccc2)NC(=O)[C@H](C(C)C)N(C)C)[C@H]1Cc1c[nH]c2ccccc12`, for which the IC50 in the data set with Plasmodium falciparum [1] was found to be 24 nM; in the data set on Plasmodium falciparum [3] it was 10 nM; in data set [5], 851 nM; against Falcipain 2, 60 nM.
